The source of these data is ChEMBL document CHEMBL2176957, “Discovery of a novel noniminosugar acid α glucosidase chaperone series” (J Med Chem, 2012).

≈ marks a conversion by molar mass, not a printed value. Calls of active or inactive are those of the source. No cut-off for these calls is given here.

For orientation: solubility means how much of the substance goes into solution per volume. Low readings indicate a poorly soluble substance, high ones a readily soluble substance. In general, Papp refers to a coefficient for how fast a substance crosses the barrier. In general, IC50 refers to the concentration that inhibits the measured activity by half.

For data set [1], the target named is T1, Lysosomal alpha-glucosidase (Homo sapiens, UniProt P10253). Nature of the data set: Increase in translocation of GAA to lysosomes in human wild type skin fibroblasts at 1 to 5 uM after 5 days by confocal laser-scanning microscopic analysis. The essentials:
(§1)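 Wild-type primary dermal fibroblasts or Pompe patient fibroblasts (F3248, F0833, F2845; low passage) treated with compound for 5 or 6 days. Fixed in 3% paraformaldehyde, permeabilized with 0.1% Triton X-100, blocked, stained with mouse anti-GAA (Alexa-488) and goat anti-cathepsin D (Alexa-555), DAPI counterstain. Confocal images taken at fixed laser settings; percentage of cells with lysosomal GAA co-localization scored.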

Data set [2] is described as follows: Cytotoxicity in human F2845 cells assessed as cell viability at 1 to 5 uM after 5 days confocal laser-scanning microscopic analysis. Type of data set: cell-based. As to conditions: f2845, 120 h. The method in brief:
(§2)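 Primary wild-type dermal fibroblasts and patient-derived Pompe fibroblasts (passage 7) grown on chamber slides and exposed to compound for 5 or 6 days. Viability judged from the cultures examined by immunostaining and confocal microscopy.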

Data set [3] concerns Caco-2. Nature of the data set: Efflux ratio from basolateral to apical side to apical to basolateral side of human Caco2 cells. In kind it is ADME, cell-based. For orientation: Passage across Caco-2 layers is used to estimate intestinal permeability.
Data set [4] is described as follows: Aqueous solubility in PBS buffer.
Data set [5] addresses T1, Lysosomal alpha-glucosidase. Nature of the data set: Increase in GAA activity in human F2845 cells incubated for 5 days followed by 18 to 40 hrs wash out by fluorescence assay relative to vehicle-treated control. Type of data set: cell-based. The method in brief: (§3)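 Fibroblasts seeded at 5,000 cells/well and treated 5 days, with media and compound renewed on day 3. Assayed directly or after PBS wash and 18 h or 40 h in compound-free medium. Cells were incubated 2 h at 37 °C in pH 4.0 citrate/phosphate buffer with 3 mM 4-MUG and acarbose, then stopped at pH 10. Background subtracted, normalized to vehicle (100%); triplicate, mean ±SD.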

For data set [6] the target is unchanged. Nature of the data set: Inhibition of human recombinant GAA assessed as hydrolysis of bovine liver glycogen by Amplex red oxidase assay. The method in brief: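 Recombinant human GAA hydrolysing bovine liver glycogen as the native substrate. Released glucose was detected with an Amplex Red glucose oxidase coupled reaction, read as fluorescence on a plate reader.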

Data set [7] has as its system Caco-2. Nature of the data set: Permeability from basolateral to apical side of human Caco2 cells.
In data set [8] the target is T1, Lysosomal alpha-glucosidase. Put plainly: Increase in translocation of GAA to lysosomes in human F2845 cells at 1 to 5 uM after 5 days by confocal laser-scanning microscopic analysis. Type of data set: cell-based. The method in brief:
as §1

The subject of data set [9] is Caco-2. Put plainly: Permeability from apical to basolateral side of human Caco2 cells.
Data set [10] in a line: Cytotoxicity in human wild type skin fibroblasts assessed as cell viability at 1 to 5 uM after 5 days by confocal laser-scanning microscopic analysis. As to conditions: skin fibroblast, 120 h. The essentials:
as §2

Data set [11] can be described thus: Cytotoxicity in human F2845 cells at 10 to 20 uM after 6 days by confocal laser-scanning microscopic analysis. Type of data set: cell-based. Conditions: f2845, 144 h. The essentials:
as §2

Data set [12] deals with T1, Lysosomal alpha-glucosidase. Nature of the data set: Binding affinity at wild type recombinant GAA assessed as rise in melting temperature of protein using SYPRO Orange dye by fluorescence assay. The method in brief:
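Thermal shift of recombinant wild-type GAA (1 μM) with SYPRO Orange (5×) in 50 mM citrate buffer pH 5.0 with 100 mM KCl, 10 mM NaCl, 1 mM MgCl2. Six-point compound series, 0.82–200 μM final, 2% DMSO, DMSO controls. Heated 20 to 95 °C at 4.8 °C/s; fluorescence ex 498/em 580 nm; Tm calculated from the melt curve.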

The target of data set [13] is T2, Lysosomal acid glucosylceramidase (Homo sapiens) (UniProt P04062).
T2 sequence (whole entry): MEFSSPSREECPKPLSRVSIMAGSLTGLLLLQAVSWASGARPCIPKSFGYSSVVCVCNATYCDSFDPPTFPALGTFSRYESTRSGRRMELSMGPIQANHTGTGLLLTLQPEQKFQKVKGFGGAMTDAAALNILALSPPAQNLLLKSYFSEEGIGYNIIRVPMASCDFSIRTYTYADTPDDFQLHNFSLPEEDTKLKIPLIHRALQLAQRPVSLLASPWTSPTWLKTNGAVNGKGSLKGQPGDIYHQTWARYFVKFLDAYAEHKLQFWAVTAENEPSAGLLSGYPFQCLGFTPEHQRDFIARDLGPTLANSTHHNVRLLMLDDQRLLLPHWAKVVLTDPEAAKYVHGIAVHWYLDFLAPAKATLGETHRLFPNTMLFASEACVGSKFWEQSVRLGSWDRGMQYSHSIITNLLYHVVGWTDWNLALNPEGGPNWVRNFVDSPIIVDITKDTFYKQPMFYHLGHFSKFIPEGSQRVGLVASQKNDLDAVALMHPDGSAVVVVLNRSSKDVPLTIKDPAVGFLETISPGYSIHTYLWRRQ
Nature of the data set: Inhibition of glucocerebrosidase.

Data set [14] deals with T1, Lysosomal alpha-glucosidase. Nature of the data set: Ratio of Kd for wild type recombinant NT-495 labelled GAA to IC50 for wild type recombinant GAA (unknown origin.
Data set [15] has the same target. Put plainly: Increase in GAA activity in human wild type skin fibroblasts incubated for 5 days followed by 18 to 40 hrs wash out by fluorescence assay relative to vehicle-treated control. The method in brief:
as §3

Data set [16] has the same target. Put plainly: Inhibition of wild type recombinant GAA preincubated for 5 mins measured after 45 mins using red-shifted dye by fluorescence assay. Conditions: read-out: IC50.
Data set [17] is described as follows: Inhibition of alpha-galactosidase.
Data set [18] deals with T1, Lysosomal alpha-glucosidase. Put plainly: Inhibition of wild type recombinant GAA preincubated for 5 mins measured after 45 mins using blue-shifted dye by fluorescence assay. As to conditions: read-out: IC50.
The nature of data set [19]: Cytotoxicity in human wild type skin fibroblasts at 10 to 20 uM after 6 days by confocal laser-scanning microscopic analysis. Conditions: skin fibroblast, 144 h. The method in brief:
as §2

Data set [20] addresses T1, Lysosomal alpha-glucosidase. Put plainly: Binding affinity at wild type recombinant GAA assessed as thermostabilization of protein at 50 uM incubated at 66 degC for 60 mins. The method in brief: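 GAA incubated at 66 °C for 60 min with compound at 50 μM, compared with room-temperature incubation. Residual enzymatic activity read out and expressed as the ratio of heated to room-temperature activity; DMSO controls run in duplicate.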

The test system of a further data set is Liver. Put plainly: Half life in mouse liver microsomes. A general note: Liver microsomes are vesicles of endoplasmic reticulum, rich in cytochrome P450 enzymes.
In data set [21] the target is T1, Lysosomal alpha-glucosidase. Nature of the data set: Increase in GAA activity in human wild type skin fibroblasts incubated for 5 days by fluorescence assay relative to vehicle-treated control. The essentials: as §3
For data set [22] the target is unchanged. Put plainly: Increase in GAA activity in human F2845 cells incubated for 5 days by fluorescence assay relative to vehicle-treated control. In kind it is cell-based. The method in brief: as §3

Turning to `CC(=O)c1ccc(N2CCN(S(=O)(=O)c3ccc4c(c3)CC(=O)N4)CC2)cc1`, the result in [1] and in data set [8] was inactive. Besides, the Activity entry in data set [2] is recorded as “Non-toxic”; in data set [10], “Non-toxic”; in data set [11], “Toxic”; in data set [19], “Toxic”. For the same molecule, the Ratio in the data set on Caco-2 [3] worked out at 1.9; in [14] it was 20. In data set [4], this molecule returned a solubility of 7.9 µM (≈ 3.16 µg/mL). For the same molecule, the outcome in data set [5], in data set [12], in [15], in data set [20], in [21] and in data set [22] was Active. The INH in data set [6] was 330 nM. The Papp in the data set with Caco-2 [7] was determined as 27.1 ×10⁻⁶ cm/s; in the data set with Caco-2 [9], 14.6 ×10⁻⁶ cm/s. Besides, the inhibition entry in data set [13] and in data set [17] was “Active” each time. Also, the IC50 in [16] worked out at 940 nM; in data set [18] it was 750 nM. Also, the t1/2 with Liver was over 1 h.
